# Screening data (PubChem)
# This is a sample that favours compounds with a hit; in the whole collection about 2.9% have one here.
# TRPC4 agonist: opens the mouse TRPC4 cation channel. 310,000 tested, 0.49% active. HEK293 TRPC4beta/mu-opioid, Fluo4 calcium fluorescence; stronger effect = higher value. B-score at 10 µM;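 active = B-score above 5 SD of library B-scores, and initial fluorescence ratio not above library mean plus 5 SD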;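 note: positive B-score marks a calcium rise read as TRPC4 activation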
#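 System: HEK293 cells stably co-expressing mouse TRPC4beta and mu-opioid receptor; Schedule: Fluo4 dye loading 45 min at room temperature, 110 s recording; Detection: Fluo4 fluorescence, kinetic; Evaluation: B-scored integrated calcium fluorescence ratio; Controls: buffer (low) and maximal DAMGO (high).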
# TRPC4 potent: allosteric potentiators of mouse TRPC4 channel; B-score at 10 µM; AID 2227; 310,000 tested, 0.42% active; HEK293 TRPC4beta/mu-opioid, DAMGO EC20, Fluo-4 Ca2+ flux; stronger effect = higher value;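 active = B-score of calcium response area above 5 SD of library B-scores, with initial fluorescence ratio within 5 SD of library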
# TRPC4 inh: blocks the mouse TRPC4 cation channel; B-score at 10 µM; Q9QUQ5; 300,000 tested, 0.39% active; HEK293 TRPC4beta/mu-opioid, DAMGO-evoked Fluo4 calcium flux; stronger effect = lower value;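 active = B-score over 3 SD under the library average, no early fluorescence shift, positive overall ratio signal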
#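 Signal: kinetic Fluo4 fluorescence imaging of calcium influx. Material: stable TRPC4beta/mu-opioid receptor HEK293 cells. Probe or stimulus: DAMGO in two steps, submaximal then maximal.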
# TRPC6 activator: activators of mouse TRPC6 channel. AID 2550. Q61143. HEK293-TRPC6 membrane potential dye fluorescence; stronger effect = higher value. B-score at 10 µM. 310,000 tested, 0.13% active;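 active = B-score of the integrated fluorescence ratio above library mean plus 3 SD, and starting fluorescence ratio within library mean plus 5 SD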;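 note: higher score means more depolarization so channel activation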
# TRPC6 inh: blocks the mouse TRPC6 cation channel; Q61143; HEK293-TRPC6, membrane potential dye, ACh-evoked depolarization; stronger effect = lower value; B-score at 10 µM; 310,000 tested, 1.1% active;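 active = B-score under library mean minus 3 SD, initial fluorescence not abnormally high, positive integrated signal ratio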;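 note: B-score derived from integrated fluorescence ratio over the kinetic read; more negative B-score means stronger inhibition of depolarization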
# Kir21 inh: Kir2.1 (mouse) channel inhibition; P35561; HEK293-Kir2.1, FluxOR thallium flux fluorescence; stronger effect = lower value; B-score at 10 µM; 310,000 tested, 0.85% active;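 active = fluorescence ratio B-score at or below minus 3 SD of library scores, with starting-brightness B-score within 2 SD, cut at about -4.2 in these data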;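 note: channel flux triggered by added potassium and thallium sulfate stimulus; B-score of peak minus minimum fluorescence over baseline after thallium stimulus; more negative B-score means stronger Kir2.1 block with less thallium influx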
# TRPC4 spec 2: second selectivity test of TRPC6 inhibitors: effect on mouse TRPC4 | shares compounds with TRPC6 inh | HEK293 TRPC4/MOR, membrane potential dye fluorescence; channel activated by saturating DAMGO dose | inhibition, % at 10 µM | 920 tested, 42% active;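 active = compounds whose fluorescence signal differed from control wells by over 3 SD, either direction, in both duplicate plates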
# TRPC4 spec: tests whether TRPC6 inhibitors also affect mouse TRPC4. 920 tested, 61% active. HEK293 TRPC4/mu-opioid, membrane potential fluorescence. activity change, negative = inhibition, % at 10 µM. AID 2777. shares compounds with TRPC6 inh;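 active = rise or fall in signal beyond 3 SD of buffer-only wells in both replicate plates, either sign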;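 note: integrated kinetic ratio of fluorescence range over baseline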
# HEK293 MPD ctr 2-1: second check of TRPC6 inhibitor effects in parental HEK293 cells. shares compounds with TRPC6 inh. parental HEK293 membrane potential dye fluorescence; maximal acetylcholine challenge after compound addition. signal change vs control, % at 10 µM. 920 tested, 31% active. AID 2779;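 active = membrane potential signal moving either way by over 3 SD of the maximum-effect control, in both duplicate plates, meaning non-specific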
# HEK293 MPD ctr-1: parental HEK293 nonspecific activity of TRPC6 inhibitors; shares compounds with TRPC6 inh; parental HEK293 membrane potential dye fluorescence; membrane potential signal change, % at 10 µM; 920 tested, 60% active; AID 2780;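 active = membrane potential signal shifting up or down by more than 3 SD of buffer-only wells, on both duplicate plates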
# HEK293 MPD ctr-2: parental HEK293 nonspecific activity of TRPC6 modulators; 2,400 tested, 51% active; membrane potential dye fluorescence; membrane potential signal change, % at 10 µM; shares compounds with TRPC6 inh; AID 488924;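 active = membrane potential signal moves up or down beyond 5 SD from buffer-only wells, on both duplicate plates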
# HEK293 MPD ctr 2-2: second check of TRPC6 modulator effects in parental HEK293 cells; shares compounds with TRPC6 inh; 2,400 tested, 14% active; inhibition, % at 10 µM; membrane potential dye fluorescence; after compound, maximal acetylcholine stimulation;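 active = membrane potential signal drops by more than 5 SD from the mean control signal, in both duplicate plates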
# TRPC4/MOR mod: tests whether TRPC6 modulators also affect mouse TRPC4 | percent change from control (negative = decrease, positive = increase), % at 10 µM | shares compounds with TRPC6 inh | 2,400 tested, 69% active | HEK293 TRPC4/mu-opioid, membrane potential fluorescence;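 active = membrane potential signal moved up or down beyond 5 SD of buffer control wells, in both duplicate plates, actives on both sides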
# TRPC4/MOR inh 2: second check of whether TRPC6 modulators also affect mouse TRPC4 | 2,400 tested, 55% active | shares compounds with TRPC6 inh | HEK293 TRPC4/mu-opioid, membrane potential dye fluorescence; stimulated with maximal-effect DAMGO | inhibition, % at 10 µM;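 active = drop in membrane potential signal beyond 5 SD of the control wells in both duplicate plates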;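 note: TRPC4 counter screen for TRPC6 hits run under conditions tuned for TRPC6 not TRPC4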
# TRPC6 inh conf: confirmation of mouse TRPC6 inhibitors; shares compounds with TRPC6 inh; HEK293-TRPC6, membrane potential dye, ACh-evoked depolarization; inhibition, % at 10 µM; 3,300 tested, 43% active;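 active = fluorescence ratio falls more than 5 SD below the full-stimulation control mean, in both duplicate runs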;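 note: integrated fluorescence ratio of peak minus minimum over baseline after agonist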
# TRPC6 act confirm: mouse TRPC6 activator confirmation; 2,800 tested, 11% active; activation, % at 10 µM; shares compounds with TRPC6 inh; HEK293-TRPC6 membrane potential dye fluorescence, FDSS;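 active = ratio signal rise beyond 5 SD above unstimulated control wells' mean, seen in both duplicate runs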
# Hits are given with their value; n = inactive; x = no result shown.
SMILES,TRPC4 agonist,TRPC4 potent,TRPC4 inh,TRPC6 activator,TRPC6 inh,Kir21 inh,HEK293 MPD ctr-2,HEK293 MPD ctr 2-2,TRPC4/MOR mod,TRPC4/MOR inh 2,TRPC6 inh conf,TRPC6 act confirm,others
COC(=O)/C=C1/SC(=NC(=O)c2ccc(Cl)cc2)NC1=O,n,n,n,14.2,n,n,134.0%,n,20.0%,n,n,56.5%,
CCOC(=O)c1cnc2c(OC)cccc2c1NCc1cccnc1,n,n,n,n,-7.51,n,x,x,x,x,82.6%,n,TRPC4 spec 2=n;TRPC4 spec=n;HEK293 MPD ctr 2-1=-15.0%;HEK293 MPD ctr-1=n
CCn1c2ccccc2c2cc(NC(C)=O)ccc21,n,n,n,n,n,n,x,x,x,x,x,x,
Cn1c(=O)c(C(=O)Nc2ccccn2)c(O)c2ccccc21,n,n,n,n,-8.7,n,x,x,x,x,n,n,TRPC4 spec 2=n;TRPC4 spec=-21%;HEK293 MPD ctr 2-1=n;HEK293 MPD ctr-1=-327%
CCCCN1C(=S)SC(C)(C)C1/[N+]([O-])=C/c1cccnc1 (stereo unspecified),n,n,n,n,-6.6,n,x,x,x,x,57%,x,TRPC4 spec 2=n;TRPC4 spec=n;HEK293 MPD ctr 2-1=n;HEK293 MPD ctr-1=n
COC(=O)C1=C(C)N(c2cc(C)cc(C)c2)/C(=C/c2ccc(O)cc2)C1=O,n,n,n,n,-7.7,n,n,n,-16%,67%,n,n,
CCOC(=O)c1cn(Cc2ccccc2)c2cc(C)nn2c1=O,n,n,n,n,n,n,x,x,x,x,x,x,
c1cnc2ccc(C(c3nnnn3C3CCCC3)N3CCSCC3)cc2c1 (stereo unspecified),n,n,n,19.3,-6.24,n,120.0%,n,31.5%,n,98.0%,147.5%,
CCOc1ccc(/C=C2\SC(=S)N(CCCC(=O)NCCCN3CCOCC3)C2=O)cc1,n,n,n,n,n,n,x,x,x,x,x,x,
O=C(/C=C/c1cccc([N+](=O)[O-])c1)NCCSCc1cccc(Cl)c1,n,n,n,n,n,n,x,x,x,x,x,x,
CCOC(=O)N1CCC(Nc2ccc3nnc(-c4ccccc4)n3n2)CC1,n,n,n,n,-5.5,n,n,n,n,n,68%,x,
O=C(CN1C(=O)c2ccccc2C1=O)Oc1ccc(F)cc1,n,n,n,n,n,n,x,x,x,x,x,x,
COc1ccc(CCn2nc(C)c([N+](=O)[O-])c2C)cc1,n,n,n,n,-5.17,n,n,n,19.5%,n,n,x,
COc1ccccc1Nc1nnc(SCC(=O)N2CCCC2=O)s1,n,n,n,n,-5.1,n,n,n,n,n,n,n,
